Source: ChEMBL document CHEMBL1800034, “A synthetic 7,8-dihydroxyflavone derivative promotes neurogenesis and exhibits potent antidepressant effect” (J Med Chem, 2010)
The source made the active and inactive calls. No cut-off for these calls is given here.

Legend:
[1] = molecular target: BDNF/NT-3 growth factors receptor (Rattus norvegicus) (UniProt Q63604); experiment: Agonist activity at TrkB in E17 rat primary cortical neurons assessed as TrkB phosphorylation at 817 at 500 nM after 15 mins by immunoblotting; type: functional, cell-based; conditions: Cerebral cortex neuron
Sequence of BDNF/NT-3 growth factors receptor (Rattus norvegicus) (Q63604 whole entry): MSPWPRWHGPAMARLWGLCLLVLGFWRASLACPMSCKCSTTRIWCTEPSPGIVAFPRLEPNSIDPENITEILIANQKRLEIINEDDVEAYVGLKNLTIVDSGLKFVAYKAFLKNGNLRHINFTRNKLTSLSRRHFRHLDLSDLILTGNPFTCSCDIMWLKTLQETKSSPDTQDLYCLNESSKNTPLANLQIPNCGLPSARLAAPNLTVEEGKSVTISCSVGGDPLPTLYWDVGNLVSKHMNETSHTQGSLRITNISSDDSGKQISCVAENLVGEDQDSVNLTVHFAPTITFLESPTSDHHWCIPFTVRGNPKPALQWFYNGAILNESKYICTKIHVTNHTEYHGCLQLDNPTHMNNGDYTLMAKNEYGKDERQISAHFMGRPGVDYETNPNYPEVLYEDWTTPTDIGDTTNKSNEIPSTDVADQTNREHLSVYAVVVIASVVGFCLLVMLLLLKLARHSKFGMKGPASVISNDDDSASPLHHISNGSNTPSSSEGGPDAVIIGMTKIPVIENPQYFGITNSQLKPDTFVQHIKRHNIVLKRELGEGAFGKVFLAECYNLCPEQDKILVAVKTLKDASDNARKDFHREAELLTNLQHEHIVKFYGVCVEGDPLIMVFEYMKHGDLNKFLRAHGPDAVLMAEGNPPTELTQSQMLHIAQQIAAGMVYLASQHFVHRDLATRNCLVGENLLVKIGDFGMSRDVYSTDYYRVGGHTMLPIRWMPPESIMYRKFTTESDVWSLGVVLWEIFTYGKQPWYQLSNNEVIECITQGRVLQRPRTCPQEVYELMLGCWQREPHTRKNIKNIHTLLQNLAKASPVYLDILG
Method in brief: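 Rat cortical neurons from E17 embryos, 13 DIV, were treated with 500 nM compound for 15 min. Lysates were run on 10% SDS-PAGE and immunoblotted with p-TrkB Y817 antibody at 1:20,000–40,000.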

[2] = molecular target: BDNF/NT-3 growth factors receptor (Rattus norvegicus) (UniProt Q63604); experiment: Agonist activity at TrkB in E17 rat primary cortical neurons assessed as AKT phosphorylation at Ser 473 at 500 nM after 15 mins by ELISA; type: functional, cell-based; conditions: Cerebral cortex neuron
[3] = molecular target: BDNF/NT-3 growth factors receptor (Rattus norvegicus) (UniProt Q63604); experiment: Agonist activity at TrkB in E17 rat primary rat cortical neurons assessed as AKT phosphorylation at Ser 473 at 500 nM after 15 mins by ELISA; type: functional
[4] = molecular target: BDNF/NT-3 growth factors receptor (Rattus norvegicus) (UniProt Q63604); experiment: Agonist activity at TrkB in E17 rat primary cortical neurons assessed as AKT phosphorylation at Ser 473 at 500 nM after 15 mins by ELISA relative to control; type: functional, cell-based; conditions: Cerebral cortex neuron
[5] = molecular target: BDNF/NT-3 growth factors receptor (Rattus norvegicus) (UniProt Q63604); experiment: Agonist activity at TrkB in E17 rat primary cortical neurons by immunoblotting; type: functional, cell-based; conditions: Cerebral cortex neuron
Mus musculus = experiment: Neuroprotective activity in C57BL/6J mouse assessed as inhibition of kainic acid-induced caspase 3 activation in hippocampus region at 5 mg/kg, po administered 2 to 8 hrs prior to kainic acid challenge measured after 2 hrs by immunoblotting; type: functional, organism-based; design: dose 5 mg/kg
Method in brief: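 C57BL/6J mice dosed orally by gavage at 5 mg/kg. Kainic acid 20 mg/kg i.p. given at 0, 2 or 6 h after dosing. Mice killed 2 h after kainic acid; hippocampal lysates immunoblotted with anti-p-TrkB and anti-active caspase-3.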

[6] = molecular target: BDNF/NT-3 growth factors receptor (Rattus norvegicus) (UniProt Q63604); experiment: […] in E17 rat primary cortical neurons at 500 nM after 15 mins by immunoblotting; conditions: Cerebral cortex neuron
Method in brief: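 Primary cortical neurons from E17 rat embryos, 13 DIV, exposed to compound at 500 nM for 15 min. Lysates resolved on 10% SDS-PAGE and immunoblotted for phospho-TrkB (p-TrkB Y817 antibody, 1:20,000–40,000) alongside other signalling antibodies.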

SMILES	Activity [2]	other results
O=c1c(O)c(-c2ccccc2)oc2cc(O)ccc12	Active	Activity [1]: Active
O=c1cc(-c2ccccc2)oc2cc(O)cc(O)c12	inactive	–
O=c1cc(-c2cccc(O)c2)oc2c1ccc1ccccc12	inactive	–
O=c1cc(-c2ccccc2)oc2cc(O)c(O)c(O)c12	inactive	–
O=c1c(O)c(-c2ccccc2O)oc2ccccc12	inactive	–
O=c1cc(-c2ccccc2)[nH]c2c(O)c(O)ccc12	–	Activity [3]: inactive
O=c1c(O)c(-c2ccccc2)oc2ccccc12	inactive	–
O=c1c(-c2ccccc2)coc2cc(O)ccc12	inactive	–
O=c1cc(-c2cccc(O)c2)oc2c(O)c(O)ccc12	–	Activity [1]: Active; fold change (FC) [4]: 2
COc1ccc2c(=O)cc(-c3ccccc3)oc2c1OC	inactive	Activity [5]: Active
COc1ccc(-c2c(C)c3ccc(O)cc3oc2=O)cc1	inactive	–
COc1cccc(-c2cc(=O)c3ccc(O)cc3o2)c1	inactive	–
O=c1cc(-c2ccccc2)oc2cc(O)ccc12	inactive	–
O=c1cc(-c2ccc(O)c(O)c2)oc2ccccc12	inactive	–
COc1ccccc1-c1cc2ccc(O)cc2oc1=O	inactive	–
O=c1cc(-c2ccc(O)cc2)oc2c(O)c(O)ccc12	–	Activity [1]: Active
O=c1cc(-c2ccc(O)cc2O)oc2ccccc12	inactive	–
COc1cccc(-c2cc(=O)c3ccc(OC)cc3o2)c1	inactive	–
O=c1c(O)c(-c2cccc(O)c2)oc2ccccc12	inactive	–
O=c1c(O)c(-c2ccccc2O)oc2c(O)c(O)ccc12	Active	Activity [1]: Active
O=c1cc(-c2ccc(O)cc2)oc2ccccc12	inactive	–
C=C(C)[C@H]1CN[C@H](C(=O)O)[C@H]1CC(=O)O	–	inhibition (Mus musculus): Active
O=c1cc(-c2ccc(F)cc2)[nH]c2c(O)c(O)ccc12	–	Activity [3]: inactive
O=c1cc(-c2cccc(O)c2)oc2cc(O)c(O)cc12	Active	–

SMILES	Activity [2]	other results
O=c1cc(-c2cccc(O)c2)oc2ccccc12	inactive	–
COc1ccc(-c2cc(=O)c3ccc(O)cc3o2)cc1	inactive	Activity [1]: Active
O=c1cc(-c2cccc(O)c2O)oc2ccccc12	inactive	–
O=c1cc(-c2cc(O)cc(O)c2)oc2ccccc12	inactive	–
O=c1c(O)c(-c2cccc(O)c2)oc2cc(O)ccc12	inactive	–
C[S+](C)[O-]	inactive	–
O=c1cc(-c2cccc(O)c2)oc2cc(O)ccc12	Active	Activity [1]: Active
O=c1cc(-c2ccccc2)oc2cc(O)c(O)cc12	Active	–
O=c1cc(-c2ccccc2)oc2ccccc12	inactive	–
O=c1c(O)c(-c2ccc(O)c(O)c2)oc2c(O)c(O)cc(O)c12	–	inhibition [6]: Active
O=c1cc(-c2ccccc2)oc2cccc(O)c12	inactive	–
O=c1cc(-c2cncnc2)oc2c(O)c(O)ccc12	–	Activity [3]: Active
O=c1cc(-c2ccc(O)c(O)c2)oc2cc(O)ccc12	inactive	–
O=c1cc(-c2ccccc2O)oc2ccccc12	inactive	–
O=c1cc(-c2ccccc2)oc2ccc(O)cc12	inactive	–
COc1cccc(-c2oc3ccccc3c(=O)c2OC)c1	inactive	–
O=c1cc(-c2ccccc2O)oc2c(O)c(O)ccc12	Active	Activity [1]: Active
O=c1cc(-c2ccccc2)oc2c(O)c(O)cc(O)c12	Active	Activity [1]: Active
O=c1cc(-c2ccccc2)oc2ccc(O)c(O)c12	inactive	–
COc1cc(-c2oc3cc(O)ccc3c(=O)c2O)cc(OC)c1OC	inactive	–
COc1ccc2c(=O)cc(-c3ccccc3)oc2c1O	Active	Activity [5]: Active; Activity [1]: Active
COc1cccc(-c2cc(=O)c3ccccc3o2)c1OC	inactive	–
COc1c(O)ccc2c(=O)c(-c3ccc(Cl)cc3)coc12	inactive	–
